Measurements gathered from unrelated publications.
SRD5A1: 3-oxo-5-alpha-steroid 4-dehydrogenase 1 (SRD5A1, Homo sapiens, UniProt P18405)
HTR2A: 5-hydroxytryptamine receptor 2A (HTR2A, Homo sapiens, UniProt P28223)
EDNRA: Endothelin-1 receptor (EDNRA, Homo sapiens, UniProt P25101)

SMILES	target	read-out	action	technique	cell line	concentration	inhibition
COc1cc(C=CC(=O)O)ccc1OC(C)=O	SRD5A1	enzyme activity in cells	inhibitor		HaCaT	50 µM	18.6%
COc1cc2c3c(c1OC)-c1c(OC)ccc(-c4ccc(C#N)cc4)c1CC3N(C)CC2 (stereo not shown)	HTR2A	ligand displacement		radioligand		10 µM	34%
Cc1cc(O)c(-c2ccc([C@@H](C)CN(C)C)cc2)c2c1[nH]c(=O)c1sccc12	Serine/threonine-protein kinase VRK2 (VRK2, Homo sapiens, UniProt Q86Y07)	enzyme activity	inhibitor			0.1 µM	3.23%
COC(=O)C=Cc1ccc(OC(C)=O)c(OC(C)=O)c1	SRD5A1	enzyme activity in cells	inhibitor		HaCaT	50 µM	25.1%
COc1cc2c3c(c1OC)-c1c(OC)ccc(N4CCOCC4)c1CC3N(C)CC2 (stereo not shown)	HTR2A	ligand displacement		radioligand		10 µM	49%
Cc1cc(F)cc2c(CCC(=O)N[C@@H]3C(=O)NC[C@H]3O)c(-c3ccc(F)cc3)[nH]c12	EDNRA	cell-free assay				10 µM	-19%
C#Cc1cc(-c2cc(Nc3nc(N[C@@H](C)c4ccc(F)cn4)ncc3Cl)n[nH]2)ccc1C=O	Cytoplasmic tyrosine-protein kinase BMX (BMX, Homo sapiens, UniProt P51813)	enzyme activity	inhibitor			0.2 µM	70.8%
CCN1/C(=C/C(C)=O)Sc2ccc(F)cc21	EDNRA	ligand displacement		radioligand		10 µM	9.86%
CC(=O)Oc1ccc(C=CC(=O)O)cc1OC(C)=O	SRD5A1	enzyme activity in cells	inhibitor		HaCaT	50 µM	12.2%
NC/C(=C\F)COc1cccc(Cn2c(=S)[nH]c(=O)c3[nH]cnc32)c1	Cannabinoid receptor 1 (CNR1, Homo sapiens, UniProt P21554)	ligand displacement		radioligand		10 µM	< 50%
